Here are results for 42 compounds from ChEMBL document CHEMBL1138035, “Antitumor agents. 250. Design and synthesis of new curcumin analogues as potential anti-prostate cancer agents” (J Med Chem, 2006).

The test system of experiment [1] is PC-3. Description: Cytotoxicity against human PC3 cell line. It is filed as functional, cell-based.
In experiment [2] the test system is PC-3. Description: Inhibition of growth of human PC3 cell line at 20 ug/ml. It counts as functional. In outline:
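Growth assay in human prostate cancer cells (LNCaP in RPMI, PC-3 in DMEM, each with 10% fetal calf serum and antibiotics). Cells were exposed to compound for 2 days. Value is % inhibition of cell growth at 20 μg/ml. Variation between replicate experiments was ≤5%.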

Another experiment has as its system LNCaP. The experiment in a line: Cytotoxicity against human LNCaP cell line. It counts as functional, cell-based.
The mark [3] stands for this setting: Homo sapiens, PC-3, read-out: IC50.

As to `COc1cc(/C=C/C(=O)/C=C(O)/C=C/c2ccc(OCC=C(C)C)c(OC)c2)ccc1OCC=C(C)C`, the IC50 was more than 19.8 µM in the experiment with PC-3 [1] (setting [3]) and 6.1 µM in the experiment on LNCaP. The compound further returned an inhibition at 20 µg/mL in the experiment with PC-3 [2] of 41%.
Turning to `CCOc1ccc(/C=C/C(=O)/C=C(O)/C=C/c2ccc(OCC)c(OC)c2)cc1OC`, the IC50 with PC-3 [1] (setting [3]) was determined as 20.3 µM; in the experiment on LNCaP, 6.5 µM.
With `COc1ccc(/C=C/C(=O)/C=C(O)/C=C/c2ccc(OC)c(O)c2)cc1O`, the IC50 is 8.6 µM in the experiment on PC-3 [1] (setting [3]) and 10.9 µM in the experiment with LNCaP.
`COc1ccc(/C=C/C(O)=C/C(C)=O)cc1OC`: the figures for the IC50 with PC-3 [1] (setting [3]) and with LNCaP were 7 µM and 6.6 µM, respectively.
The matching figures for `COc1cc(/C=C/C(=O)CC(=O)/C=C/c2ccc(O)c(OC)c2)ccc1O` [CURCUMIN]: 7.7 µM and 3.8 µM.
The matching figures for `CCOC(=O)CC/C(C(=O)/C=C/c1ccc(OC)c(OC)c1)=C(O)\C=C\c1ccc(O)c(OC)c1`: 6.3 µM and 2.1 µM.
The matching figures for `CCNC(=O)/C=C/C(C(=O)/C=C/c1ccc(OC)c(OC)c1)=C(O)\C=C\c1ccc(OC)c(OC)c1`: 1.2 µM and 0.6 µM.
Turning to `COc1cc(OC)c(OC)cc1/C=C/C(=O)/C=C(O)/C=C/c1ccc(OC)c(OC)c1`, the IC50 in the experiment with PC-3 [1] (setting [3]) came to 8.2 µM; with LNCaP it was 8.6 µM.
As to `COc1ccc(/C=C/C(O)=C/C(=O)/C=C/c2ccc(OC)c(OC)c2OC)cc1OC`, the half-maximal inhibitory concentration (IC50) in the experiment with PC-3 [1] (setting [3]) was 9.1 µM; in the experiment on LNCaP, 7.7 µM.
With `COc1ccc(/C=C/C(=O)C(C)C(=O)/C=C/c2ccc(OC)c(OC)c2)cc1OC`, the figures for the IC50 in the experiment on PC-3 [1] (setting [3]) and with LNCaP were 3.5 µM and 5.8 µM, respectively.
The matching figures for `CCOC(=O)CC/C(C(=O)/C=C/c1ccc(OC2CCCCO2)c(OC)c1)=C(O)\C=C\c1ccc(OC2CCCCO2)c(OC)c1` (configuration not stated): 12.3 µM and 4.2 µM.
As for `COc1ccc(/C=C/C(=O)/C=C(O)/C=C/c2ccc(OC)c(C)c2)cc1C`, the IC50 in the experiment with PC-3 [1] (setting [3]) is more than 27.4 µM; in the experiment with LNCaP it was 7.7 µM. At 20 µg/mL the inhibition in the experiment with PC-3 [2] was 44%.
On to `COc1ccc(/C=C/C(O)=C/C(C)=O)cc1O`, for which the IC50 amounted to 6.1 µM in the experiment with PC-3 [1] (setting [3]) and 5.3 µM with LNCaP.
The corresponding values for `COc1ccc(/C=C/C(O)=C/C(=O)/C=C/c2ccc(OC)c(OC)c2)cc1O` are 5.5 µM and 4.8 µM.
Regarding `COc1cc(/C=C/C(=O)/C=C/c2ccc(O)c(OC)c2)ccc1O`, the IC50 worked out at 2.4 µM in the experiment on PC-3 [1] (setting [3]) and 1.4 µM in the experiment on LNCaP.
The corresponding values for `CCOC(=O)CCC(F)(C(=O)/C=C/c1ccc(O)c(OC)c1)C(=O)/C=C/c1ccc(O)c(OC)c1` are 9.8 µM and 6.3 µM.
As to `COc1cc(/C=C/C(O)=C/C(=O)/C=C/c2cccs2)ccc1O`, the IC50 with PC-3 [1] (setting [3]) stood at 7.7 µM; in the experiment on LNCaP it was 6.3 µM.
The matching figures for `COc1cc(OC)c(OC)cc1/C=C/C(=O)/C=C(O)/C=C/c1cc(OC)c(OC)cc1OC`: 2.4 µM and 2.9 µM.
The corresponding values for `CCOC(=O)CC\C(C(=O)/C=C/C=C/c1ccc(O)c(OC)c1)=C(O)/C=C/C=C/c1ccc(O)c(OC)c1` are 6.4 µM and 3.1 µM.
The matching figures for `CCOC(=O)CCC(F)(C(=O)/C=C/c1ccc(OC2CCCCO2)c(OC)c1)C(=O)/C=C/c1ccc(OC2CCCCO2)c(OC)c1` (configuration not stated): 6.3 µM and 7.3 µM.
On to `COc1cc(/C=C/C=C/C(=O)/C=C(O)/C=C/C=C/c2ccc(O)c(OC)c2)ccc1O`, for which the IC50 in the experiment with PC-3 [1] (setting [3]) came to 10.6 µM; in the experiment on LNCaP it was 4.4 µM.
The matching figures for `CCO/C(O)=C/C=C(C(=O)/C=C/c1ccc(O)c(OC)c1)C(=O)/C=C/c1ccc(O)c(OC)c1`: 11.7 µM and 7 µM.
In the case of `COc1ccc(/C=C/C(=O)/C=C(O)/C=C/c2ccc(OC)c(OC)c2)cc1OC`, the values for the IC50 in the experiment on PC-3 [1] (setting [3]) and in the experiment with LNCaP were 1.1 µM and 1.3 µM, respectively.
Turning to `COc1ccc(CCC(=O)CC(O)CCc2ccc(OC)c(OC)c2)cc1OC` (configuration not stated), in the experiment with PC-3 [2], at 20 µg/mL the inhibition was 33%. It took 10.8 µM to reach half-maximal inhibition in the experiment with LNCaP (IC50).
For the compound `COc1ccc(/C=C/C(O)=C/C(C)=O)c(OC)c1OC`, the IC50 turned out to be 7.8 µM in the experiment with PC-3 [1] (setting [3]) and 5.8 µM with LNCaP.
In the case of `COc1cc(/C=C/C(=O)/C(C(C)=O)=C(O)/C=C/c2ccc(O)c(OC)c2)ccc1O`, the IC50 in the experiment with PC-3 [1] (setting [3]) turned out to be 23.4 µM; with LNCaP, 8.8 µM.
`COc1ccc(/C=C/C(=O)/C=C/c2ccc(OC)cc2OC)c(OC)c1`: the IC50 in the experiment with PC-3 [1] (setting [3]) was 18.7 µM; with LNCaP, 21.8 µM.
Turning to `COc1cc(/C=C/C(O)=C/C(C)=O)ccc1O`, the figures for the IC50 in the experiment with PC-3 [1] (setting [3]) and in the experiment with LNCaP were 8 µM and 6.2 µM, respectively.
The matching figures for `COc1cc(OC)c(OC)cc1/C=C/C(O)=C/C(C)=O`: 10.5 µM and 12.5 µM.
As to `CCOC(=O)CC/C(C(C)=O)=C(O)\C=C\c1ccc(O)c(OC)c1`, the IC50 in the experiment with PC-3 [1] (setting [3]) was 43.7 µM; in the experiment on LNCaP, 51.5 µM.
The matching figures for `COc1ccc(/C=C/C(=O)CC(O)/C=C/c2ccc(OC)c(OC)c2)cc1OC` (configuration not stated): 18.4 µM and 17.7 µM.
As for `COc1ccc(/C=C/C(=O)NC(=O)/C=C/c2ccc(OC)c(OC)c2)cc1OC`, the IC50 in the experiment on PC-3 [1] (setting [3]) was more than 10 µM; in the experiment on LNCaP, 2.2 µM. This compound also registered an inhibition at 20 µg/mL in the experiment with PC-3 [2] of 36%.
`COc1cc(/C=C/C(O)=C/C(=O)/C=C/c2ccc[nH]2)ccc1O`: the IC50 with PC-3 [1] (setting [3]) is 15.4 µM; in the experiment on LNCaP, 13.6 µM.
As to `COc1ccc(/C=C/C(=O)/C=C(O)/C=C/c2ccc(OC)c(OC)c2OC)c(OC)c1OC`, the values for the IC50 in the experiment with PC-3 [1] (setting [3]) and in the experiment with LNCaP were 8.1 µM and 4.8 µM, respectively.
For `COc1cc(/C=C/C(=O)/C=C(O)/C=C/c2ccc(OC)c(OC)c2)ccc1O`, the IC50 in the experiment with PC-3 [1] (setting [3]) is 6 µM; in the experiment with LNCaP, 3.3 µM.
With `COc1ccc(/C=C/C(=O)/C=C/c2ccc(OC)c(OC)c2)cc1OC`, the IC50 in the experiment with PC-3 [1] (setting [3]) is 3.8 µM; with LNCaP it was 3.4 µM.
For `COc1ccc(/C=C/C(O)=C/C(C)=O)c(OC)c1`, the results for the IC50 in the experiment on PC-3 [1] (setting [3]) and in the experiment on LNCaP were 12.3 µM and 9.9 µM, respectively.
`COc1ccc(/C=C/C(=O)/C=C(O)/C=C/c2ccc(OC)cc2OC)c(OC)c1` registered an inhibition at 20 µg/mL in the experiment with PC-3 [2] of 45%. In the experiment with LNCaP, this compound yielded an IC50 of 11.8 µM.
`COc1cc(/C=C/C(O)=C/C(=O)/C=C/c2ccc(CO)o2)ccc1O`: the figures for the IC50 in the experiment on PC-3 [1] (setting [3]) and with LNCaP were 9 µM and 7.3 µM, respectively.
The corresponding values for `COc1ccc(/C=C/C(=O)C(C)(F)C(=O)/C=C/c2ccc(OC)c(OC)c2)cc1OC` are 4.6 µM and 6.4 µM.
Take `Cc1cc(/C=C/C(=O)/C=C(O)/C=C/c2ccc(O)c(C)c2)ccc1O`: the IC50 with PC-3 [1] (pc-3) amounted to 4.8 µM; in the experiment on LNCaP it was 1.8 µM.
As to `COc1ccc(/C=C/C(=O)C(/C=C/CO)=C(O)/C=C/c2ccc(OC)c(OC)c2)cc1OC`, the values for the IC50 in the experiment with PC-3 [1] (setting [3]) and with LNCaP were 1.3 µM and 0.2 µM, respectively.

As a reminder, the IC50 is the point on the concentration scale where inhibition reaches its midpoint. As a reminder, the inhibition is the relative decrease from the control value, in per cent. Read a high inhibition as strong suppression.
